Among the data in ChEMBL document CHEMBL2429848, “Proanthocyanidins from Spenceria ramalana and their effects on AGE formation in vitro and hyaloid-retinal vessel dilation in larval zebrafish in vivo” (J Nat Prod, 2013) are IC50 and Activity values, retold here.

The structures appear in SMILES notation. Activity calls are given as the source filed them. No cut-off for these calls is given here.

Data set [1] can be described thus: Antiglycation activity assessed as inhibition of advanced glycation end product formation after 7 days by spectrofluorometric analysis. It is filed as physicochemical. In outline: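 Bovine serum albumin (10 mg/mL) in 50 mM phosphate buffer pH 7.4 with 0.02% sodium azide was mixed with 0.2 M fructose/glucose solution and serially diluted compound, with aminoguanidine as positive control. Samples were incubated 7 days at 37 °C and fluorescence read at ex 350/em 450 nm, in triplicate. IC50 came from least-squares regression of log concentration against remaining activity.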

The species entered for data set [2] is Danio rerio. Nature of the data set: Antidiabetic retinopathic activity in zebrafish flk:EGFP transgenic embryo assessed as reduction of high glucose-induced dilation of hyaloidretinal vessels at 10 to 20 uM treated 1 day post fertilization to 6 days post fertilization. Type of data set: functional, organism-based. In outline:
(§1)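 flk:EGFP transgenic embryos, five per well, were kept from 1 dpf in egg water with 30 mM glucose plus compound (10 or 20 μM) until 6 dpf. They were then fixed in 4% PFA, and lenses were isolated with the optic disc up and imaged by fluorescence. Diameters were taken in 3–4 main branches up to the first sub-branch. Percentage inhibition = [1 − (Tn − Cav)/(HGav − Cav)] × 100, from three independent experiments.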

The species entered for data set [3] is Danio rerio. Nature of the data set: Antidiabetic retinopathic activity in zebrafish flk:EGFP transgenic embryo assessed as reduction of high glucose-induced dilation of hyaloidretinal vessels at 20 uM treated 1 day postfertilization to 6 days postfertilization relative to control. It is filed as functional. More on the design: scale not given: the % may be the effect or the level left. In short, it runs like this:
as §1

The species named for data set [4] is Danio rerio. In words: Antidiabetic retinopathic activity in zebrafish flk:EGFP transgenic embryo assessed as reduction of high glucose-induced dilation of hyaloidretinal vessels at 10 uM treated 1 day postfertilization to 6 days postfertilization relative to control. More on the design: scale not given: the % may be the effect or the level left. It is filed as functional. In outline:
as §1

The species named for data set [5] is Danio rerio. In words: Toxicity in zebrafish flk:EGFP transgenic embryo at 10 to 20 uM treated 1 day post fertilization to 6 days post fertilization. Type of data set: organism-based. The following applies: in vivo.

What is called IC50 is the point on the concentration scale where inhibition reaches its midpoint.

As for `OC[C@H]1O[C@@H](O[C@@H]2Cc3c(O)cc4c(c3O[C@H]2c2ccc(O)cc2)[C@@H]2c3c(O)cc(O)cc3O[C@](c3ccc(O)cc3)(O4)[C@H]2O)[C@H](O)[C@@H](O)[C@@H]1O`, the IC50 in data set [1] was found to be 32.1 µM. Also, the result in data set [2] was Active. Consider `Oc1ccc([C@@H]2Oc3c(c(O)cc4c3[C@@H]3c5c(O)cc(O)cc5O[C@](c5ccc(O)cc5)(O4)[C@H]3O)C[C@H]2O)cc1`, for which the IC50 in data set [1] is 34.7 µM. In data set [2], the result was Active. Consider `Oc1ccc([C@@]23Oc4cc(O)cc(O)c4[C@@H](c4c(cc(O)c5c4O[C@H](c4ccc(O)c(O)c4)[C@@H](O)C5)O2)[C@@H]3O)cc1`, for which the Activity in data set [3] was found to be 104%. In data set [1], the IC50 came to 14.1 µM. With `Oc1ccc([C@@H]2Oc3c(c(O)cc4c3[C@@H]3c5c(O)cc6c(c5O[C@](c5ccc(O)c(O)c5)(O4)[C@H]3O)[C@@H]3c4c(O)cc(O)cc4O[C@](c4ccc(O)cc4)(O6)[C@H]3O)C[C@H]2O)cc1`, the Activity was 164.1% in data set [3], 157.7% in data set [4] and “Non-toxic” in data set [5]. Moreover, the IC50 in data set [1] is 17.4 µM. As to `Oc1cc(O)c2c(c1)O[C@H](c1ccc(O)c(O)c1)[C@H](O)C2` [(-)-EPICATECHIN], the IC50 in data set [1] came out at 13.6 µM. Take `Oc1ccc([C@@H]2Oc3c(c(O)cc4c3[C@@H]3c5c(O)cc6c(c5O[C@](c5ccc(O)cc5)(O4)[C@H]3O)[C@@H]3c4c(O)cc(O)cc4O[C@](c4ccc(O)cc4)(O6)[C@H]3O)C[C@H]2O)cc1`: the IC50 in data set [1] amounted to 39.8 µM. Also, the outcome in data set [2] was Active. With `Oc1ccc([C@H]2Oc3c(c(O)cc4c3[C@@H]3c5c(O)cc(O)cc5O[C@](c5ccc(O)cc5)(O4)[C@H]3O)C[C@@H]2O)cc1`, the IC50 in data set [1] came out at 33.5 µM. Besides, the outcome in data set [2] was Active.

`N=C(N)NN` [PIMAGEDINE]: the IC50 in data set [1] is 966 µM. The same measure, in the same setting: for `O=C(O[C@@H]1Cc2c(O)cc(O)cc2O[C@@H]1c1ccc(O)c(O)c1)c1cc(O)c(O)c(O)c1` [EPICATECHIN GALLATE] the value was 15.1 µM.
